# In the library only some 2.6% were active in any assay of this set; here they are far more common.
# SIAE inh = blocks human sialic acid acetylesterase; Q9HAT2; hit rate 0.69% among 370,000; AID 1053197; inhibition, % at 9.66 µM; SIAE FP-Rh probe binding, fluorescence polarization;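 active means inhibition above a cutoff: mean of compounds within the control limits plus 3 SD of those, cut at about 17% in these data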;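 further: 0% = plate median of compound wells and 100% = probe without SIAE protein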
# TCR CD3 inh = human TCR-CD3 binding inhibition | TAMRA-labeled TCR probe fluorescence, biochemical | inhibition, % at 9.4 µM | hit rate 0.37% among 360,000 | AID 651800; in the data active means inhibition above about 19%;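 further: recombinant mutant TCR 2C K166C tagged with TAMRA read by polarization; 0% = receptor in buffer alone and 100% = receptor with positive control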
# HTRA1 inh = HTRA1 (human) protease inhibition; hit rate 0.5% among 340,000; inhibition, % at 5.96 µM; recombinant HTRA1, FP-rhodamine activity-based probe, fluorescence polarization; in the data active means inhibition above about 36%;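 further: 0% = enzyme with DMSO and 100% = wells lacking enzyme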
# Target sequence (Q92743 whole entry, looked up): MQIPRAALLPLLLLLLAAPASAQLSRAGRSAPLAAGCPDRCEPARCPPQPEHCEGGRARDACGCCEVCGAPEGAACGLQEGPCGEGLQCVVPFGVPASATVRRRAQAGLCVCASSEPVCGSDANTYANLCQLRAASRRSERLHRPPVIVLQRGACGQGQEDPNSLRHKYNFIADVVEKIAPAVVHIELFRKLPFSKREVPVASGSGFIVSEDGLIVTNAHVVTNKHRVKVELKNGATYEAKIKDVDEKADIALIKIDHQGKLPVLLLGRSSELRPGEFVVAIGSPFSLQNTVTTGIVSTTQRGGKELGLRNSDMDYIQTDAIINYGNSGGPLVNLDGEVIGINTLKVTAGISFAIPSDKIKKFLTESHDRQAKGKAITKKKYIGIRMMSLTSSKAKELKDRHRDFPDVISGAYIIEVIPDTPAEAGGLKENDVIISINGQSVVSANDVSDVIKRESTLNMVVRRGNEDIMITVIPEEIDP
# mABHD4 FP = inhibits mouse alpha/beta hydrolase domain 4; AID 720543; purified mABHD4, FP-Rh probe fluorescence polarization; inhibition, % at 8.92 µM; hit rate 0.54% among 370,000;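 active means inhibition exceeding the mean over every tested compound plus 3 SD, cut at about 30% in these data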;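 further: 0% = plate median of compound wells and 100% = S159A mutant with DMSO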
#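 assay system = mABHD4 protein | compound dosing = single nominal dose of 8.92 µM, 0.89% DMSO final | read-out basis = percent inhibition of probe binding, normalized to plate controls | schedule = Enzyme–compound pre-incubation 45 min, then probe 60 min, both 25 °C | detection = fluorescence polarization, excitation 525 nm, emission 598 nm, BODIPY TMR filters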
# PRMT1 inh = inhibitors of human PRMT1; Q99873; recombinant PRMT1, activity-based probe fluorescence polarization; inhibition, % at 2.79 µM; hit rate 1.3% among 370,000;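 active means inhibition above about 21% made by adding two undisclosed values, limit read from the data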
# PRMT1 confirm = PRMT1 (human) inhibition, FP confirmation; shares compounds with PRMT1 inh; recombinant His-PRMT1, activity-based probe fluorescence polarization; inhibition, % at 2.79 µM; hit rate 42% among 3,300; AID 687036;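 active means mean inhibition across replicates above the hit cutoff derived for the earlier primary screen, cut at about 22% in these data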
# * = called active by the depositor; x = no result given.
SMILES,SIAE inh,TCR CD3 inh,HTRA1 inh,mABHD4 FP,PRMT1 inh,PRMT1 confirm
COc1cccc(CN2CCNC(=O)C2CC(=O)NCc2cn3cccc(C)c3n2)c1OC (stereo unspecified),0,6,0,-1,-2,x
CCN(CC)c1ccc(N)cc1S(=O)(=O)Nc1ccccc1OC,5,-1,17,7,46*,14
O=C(CCC(=O)c1cccs1)NCCc1ccc(F)cc1,2,11,-21,2,26*,-2
CC(C)C(NC(=O)C1CCCCC1)C(=O)NCCc1ccccc1 (stereo unspecified),7,1,6,0,25*,-1
CC(=O)NC(c1ccc(F)c(F)c1)c1nc(-c2cnc3ccccc3c2)cs1 (stereo unspecified),-4,3,x,-6,32*,3
CCOC(=O)c1c(C)[nH]c(C)c1C(=O)COC(=O)COc1ccc(Cl)c(C)c1,2,0,-21,-6,-2,x
Fc1cccc2sc(Nc3nc4c(F)cccc4s3)nc12,0,-2,-8,2,0,x
O=C(CCSc1ccc(Br)cc1)c1ccc(O)cc1,-11,-5,-26,-37,31*,16
O=C1CC(N2CCCCC2)C(=O)N1c1ccccc1 (stereo unspecified),-1,7,4,10,81*,13
Cc1cccc(CNC(=O)CC2C(=O)NCCN2C2CCCC2)c1 (stereo unspecified),-2,3,-2,2,-3,x
O=C(Cn1cc(C(=O)C(=O)N2CCOCC2)c2ccccc21)Nc1cccc(C(F)(F)F)c1,-2,4,-22,-5,2,x
COc1ccc(N2C(=O)CC(NC34CC5CC(CC(C5)C3)C4)C2=O)c(OC)c1 (stereo unspecified),3,6,-2,-5,89*,4
CN(C)CCCN(C(=O)c1ccc(S(=O)(=O)N2CCc3ccccc32)cc1)c1nc2c(Cl)cccc2s1,-4,-4,-26,12,33*,8
CC(=Nc1ccc(C)cc1C)c1sc2ccccc2c1O,2,-2,-18,20,27*,16
O=C(O)c1ccccc1C(=O)Nc1ccccc1,-5,-16,5,-3,-1,x
Cc1ccc(Cc2c(-c3ccco3)nc3c(C)cc(Br)cn23)cc1,-3,-3,x,7,33*,18
S=C(Nc1ccccc1Cl)Nc1ccc(Cl)cc1Cl,0,-1,-1,0,-3,x
S=C1NCN(CC2CC2)CN1,3,-10,x,2,6,x
COc1ccccc1OCC(=O)N1CCCC(Nc2ccc(C)c(C)c2)C1 (stereo unspecified),-2,-4,2,-1,0,x
CC1(C)CC(=O)C(C(c2ccc(F)cc2)C2C(=O)CC(C)(C)CC2=O)C(=O)C1,-4,6,11,1,-5,x
NC(=O)C1CCN(C2CC(=O)N(c3cccc(F)c3)C2=O)CC1 (stereo unspecified),-10,8,1,8,29*,2
Cn1cccc1C=NNC(=O)c1cc(-c2ccc(Cl)cc2)n[nH]1,-7,x,x,-7,25*,-7
COc1ccc(C(=O)CC(Sc2ccccc2N)c2ccc(OC)cc2)cc1 (stereo unspecified),0,-9,-14,3,59*,29*
O=C(O)c1cc(-c2ccco2)nc2ccc(Br)cc12,5,0,0,14,35*,7
CC(CCc1ccccc1)NCC#N (stereo unspecified),3,-1,14,-1,1,x
SMILES,SIAE inh,TCR CD3 inh,HTRA1 inh,mABHD4 FP,PRMT1 inh,PRMT1 confirm
Cc1[nH]c(=O)c(C#N)c2c1COC(C)(C)C2,x,x,-1,x,x,x
Cc1sc2ncnc(N/N=C/c3ccc(O)cc3)c2c1C,-2,1,20,18,-6,x
O=C(O)CNc1nc(-c2ccccc2)c2cc([N+](=O)[O-])ccc2n1,3,9,1,14,26*,30*
CCOC(=O)C1=C(C)N=c2s/c(=C/c3ccc(OCC(=O)O)cc3)c(=O)n2C1c1cc(OC)c(OC)c(OC)c1 (stereo unspecified),1,-1,-4,-17,18,x
Nc1c(C(=O)Nc2ccc(Br)cc2)sc2nc(-c3ccco3)ccc12,16,7,11,6,45*,21
Oc1ccc(/C=N/n2c(-c3ccco3)csc2=Nc2cccnc2)c(O)c1,5,3,8,21,29*,4
CC(C)CC(c1nc2ccccc2[nH]1)n1c(-c2ccccc2Br)nc2ccccc21 (stereo unspecified),-6,-4,x,-16,-1,x
CCN(CC)c1ccc(/C=C(/C#N)c2nc3ccc(C)cc3[nH]2)c(OC(C)C)c1,-8,-9,18,-11,48*,53*
NC(=O)c1ccccc1NCC(=O)c1ccc(F)cc1,0,-7,5,-8,34*,3
Cc1ccc(NC(=O)c2cc3ccccc3cc2O)cc1,-6,8,-2,19,-2,x
O=C(NCCN1CCOCC1)c1ccccc1OCc1ccccc1,-1,-10,6,0,2,x
O=C(NN1C(=O)C2C3C=CC(O3)C2C1=O)c1cccc(O)c1 (stereo unspecified),-3,-11,4,-10,54*,0
Cc1sc2ncnc(Sc3ccccc3C(=O)Nc3ccc(C#N)cc3)c2c1C,1,-3,10,7,2,x
COc1ccc(CN(C)C(C)C(=O)Nc2ccc(S(=O)(=O)N3CCCCC3)cc2)cc1F (stereo unspecified),0,-8,-22,-6,3,x
O=C(CSc1ncccn1)Nc1cccc(S(=O)(=O)N2CCOCC2)c1,0,-6,0,-7,1,x
CN(C)S(=O)(=O)c1ccc(Cl)c(C(=O)Nc2nc3ccccc3[nH]2)c1,-2,-3,-2,2,0,x
N#Cc1ccc(C(=O)OCC(=O)Nc2cccnc2Cl)cc1,4,-2,8,-2,1,x
COc1ccc(C(CNC(=O)c2cccc(NC(=O)c3cccs3)c2)N2CCCC2)cc1 (stereo unspecified),-12,-5,-40,-7,5,x
CCOC(=O)C1=C(c2ccccc2)NC(=O)NC1c1cc(Cl)c(O)c(OC)c1 (stereo unspecified),5,5,8,-6,3,x
Cc1cccc(NS(=O)(=O)c2cccc(C(=O)N3CCN(C/C=C/c4ccccc4)CC3)c2)c1,-10,12,-27,-3,0,x
CC(C)(C)C(=O)NCC12C=CC(O1)C1C(=O)N(c3ccccc3)C(=O)C12 (stereo unspecified),-1,-3,8,13,81*,56*
CCOc1cccc(=O)c2c(C)n(Cc3ccccc3)c(C)c12,6,-8,-4,5,0,x

# Compound activity deposited in PubChem BioAssay by The Scripps Research Institute Molecular Screening Center.
